Consider 98 compounds from ChEMBL document CHEMBL4513216, “Probing the Open Global Health Chemical Diversity Library for Multistage-Active Starting Points for Next-Generation Antimalarials” (ACS Infect Dis, 2020).

This data set in a line: Toxicity liver stage against HepG2, at 10uM. The format is cell-based. Also on record: test concentration 10 uM, cell line HepG2-A16-CD81EGFP. As to conditions: human, HepG2-A16-CD81EGFP cells; read-out: INHIBITION
The method, boiled down:
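Uninfected HepG2-A16-CD81EGFP cells, 3 × 10^3 per well, 1536-well, plated on prespotted compound at 10 μM final, parasite-free screening media added to match infected plates; puromycin 10 μM positive, DMSO 0.5% negative; run in parallel with 48 h PbLuc assay at 37 °C, 5% CO2; viability by CellTiter-Glo luminescence, normalized to controls.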
As for `O=C(NCCC1=CCCCC1)c1ccc(-n2cccc2)nc1`, the cytotoxicity at 10 µM was -1.46%.
As to `CC1CN(c2ncccc2C(=O)N[C@@H]2CCCc3ccccc32)CCN1` (stereo partly drawn), the cytotoxicity at 10 µM was found to be 10.7%.
Consider `CNC(=O)c1nc(CC(=O)Nc2cccc(C(F)(F)F)c2)no1`, for which the cytotoxicity at 10 µM was -6.96%.
Consider `Cc1nn(-c2ccc(C(=O)O)cc2)c2c1C(C(C)C)SCC(=O)N2` (stereo not drawn), for which the cytotoxicity at 10 µM is -3.58%.
Consider `Cc1ccc(S(=O)(=O)NCCNc2cc(-n3cccc3)ncn2)c(C)c1`, for which the cytotoxicity at 10 µM is -0.817%.
As for `CCN1C(=O)CCC12CCN(S(=O)(=O)c1ccccc1)CC2`, the cytotoxicity at 10 µM was -4.9%.
Turning to `CC(C)C(=O)NC1COC2(CCN(C(=O)c3cccnc3)CC2)C1` (stereo not drawn), the cytotoxicity at 10 µM was 4.26%.
Under `Cn1cccc1C(=O)N1C[C@H]2CN(Cc3cccnc3)C[C@H]2C1` stands 3.94%; under `O=C(C1CCOCC1)N1CC[C@@H](O)[C@@H]1Cc1ccncc1`, -2.36%; under `CCN(C(=O)c1nc2c(s1)CCCN2Cc1ccccc1)C(C)C`, 14.2%.
Turning to `Cc1nc(CNCC2COCc3c(-c4ccoc4)nnn3C2)cs1` (stereo not drawn), the cytotoxicity at 10 µM came to 8.22%.
The value for `Cc1cc(NCCO)nc(N2CCCC2)c1C#N` was -7.02%; that for `Cc1n[nH]c2c1C(c1cnn(C)c1)SCC(=O)N2` (stereo not drawn) was 7.7%.
The value for `CN1C(=O)C(C)(C)COc2cc(NS(=O)(=O)Cc3ccccc3)ccc21` was -7.79%; that for `CN(C)C(=O)N1CCc2c(nnn2C)C1COCc1ccccc1` (stereo not drawn) was -8.39%; that for `CS(=O)(=O)Nc1nn(Cc2ccc(F)cc2)cc1Br` was 5.88%.
For `Cc1cc(C(=O)NCc2cccs2)nc(N2CCCC2)n1`, the cytotoxicity at 10 µM is -0.438%.
Consider `COc1ccc(S(=O)(=O)N2CCOC(C)(C(N)=O)C2)cc1` (stereo not drawn), for which the cytotoxicity at 10 µM was found to be 5.49%.
The value for `O=C(C1CC1)N1CCCC(C2=Nc3ccccc3S(=O)(=O)N2)C1` (stereo not drawn) was -1.45%.
Take `CCn1c(SC)nnc1C1CCN(C(=O)N2CCCC2)CC1`: the cytotoxicity at 10 µM was -0.78%.
With `CS(=O)(=O)c1cncnc1C1CCCN(C(=O)NCc2ccccc2)C1` (stereo not drawn), the cytotoxicity at 10 µM was -0.375%.
In the case of `COCCN(CCOC)c1ncc(C#N)cc1Cl`, the cytotoxicity at 10 µM worked out at 2.8%.
The value for `CSC(C)C(=O)Nc1ccnn1-c1ccccc1C` (stereo not drawn) was -12.5%.
`O=C(NC1(C(=O)NCC2CC2)CCCC1)C1Cc2cc(F)ccc2O1` (stereo not drawn): the cytotoxicity at 10 µM was found to be 8%.
Consider `CN(CC(=O)NCC(CCO)c1ccccc1)C(=O)OC(C)(C)C` (stereo not drawn), for which the cytotoxicity at 10 µM was -6.58%.
For the compound `CCc1[nH]c(C2(N)CCCCC2)nc(=O)c1C`, the cytotoxicity at 10 µM turned out to be 7.61%.
For the compound `OCCN(Cc1cccnc1)c1ccc(Cl)cn1`, the cytotoxicity at 10 µM is 31.9%.
As for `CS(=O)(=O)CCN1CCc2c(ncn2C2CC2)C1`, the cytotoxicity at 10 µM is -6.06%.
As for `Brc1ccc(C2(NCc3noc(C4CC4)n3)CCC2)cc1`, the cytotoxicity at 10 µM worked out at 13.3%.
For `CC(=O)N(C)CC(=O)NC1(c2ccc(Cl)c(Cl)c2)CC1`, the cytotoxicity at 10 µM is -5.57%.
On to `CCN(CC)S(=O)(=O)N1CCCC1CC(=O)c1cccs1` (stereo not drawn), for which the cytotoxicity at 10 µM was found to be 3.62%.
As for `CNC(=O)N1CCCCC1CCNS(C)(=O)=O` (stereo not drawn), the cytotoxicity at 10 µM is -3.41%.
`COc1ccc(C)cc1CC(=O)NC1(C#N)CCOCC1`: the cytotoxicity at 10 µM was 6.18%.
Take `CC(C)(C)c1noc(CN2CCN(C(=O)c3ccco3)CC2)n1`: the cytotoxicity at 10 µM was -15.8%.
Under `CCC(C)C(=O)NCCCn1nc(C)cc1C` (stereo not drawn) stands 0.0879%.
For the compound `CS(=O)(=O)CCN(CC1CCCO1)C1CCCC1` (stereo not drawn), the cytotoxicity at 10 µM is 4.4%.
With `Cc1cccn2cc(CN3CCCC(c4ccn[nH]4)C3)nc12` (stereo not drawn), the cytotoxicity at 10 µM is -5.95%.
The value for `CS(=O)(=O)CCNCc1ccc(OCc2cscn2)cc1` was -136%; that for `O=C1CN(C(=O)C2CCCOC2)CCN1Cc1ccc(Cl)cc1` (stereo not drawn) was -152%.
For `FC(F)(F)c1cccc(C2(CNCc3cc[nH]c3)CCOCC2)c1`, the cytotoxicity at 10 µM was -6.76%.
Under `Cc1cnn(CCNCCCOc2ccc(C#N)cc2)c1` stands -0.222%; under `COc1cc(C(=O)N(Cc2ccco2)C2CC2)cc2c1OCCO2`, 2.35%; under `Cc1cnccc1N1CCCN(C(=O)CCCn2ccnc2C)CC1`, -5.39%.
Under `O=C(Nc1nc(-c2ccccc2)ns1)N1CCN(C(=O)C2CC2)CC1` stands -150%; under `CN(C)C(C(=O)NCCSc1ncn[nH]1)c1cccc(F)c1` (stereo not drawn), -1.64%; under `COc1cccc(-n2c(SCC(=O)O)nnc2-c2cn[nH]c2)c1`, -6.76%.
Consider `Cc1ncsc1CCC(=O)N1CCCC1c1cccnc1` (stereo not drawn), for which the cytotoxicity at 10 µM came out at 13.4%.
Take `O=C(O)c1cn(CC2CCCN(c3nccc4occc34)C2)nn1` (stereo not drawn): the cytotoxicity at 10 µM was -5.17%.
Under `CS(=O)(=O)NCc1cc2n(n1)CCCN(Cc1cc3ccccc3o1)C2` stands 0.403%; under `Cn1cccc1C(=O)N1CCCC(Cn2cc(CO)nn2)C1` (stereo not drawn), 1.85%; under `CC(C)CN1CCn2nc(CNc3ncnc4[nH]ccc34)cc2C1`, -0.531%.
With `CCCc1nc(CN(CC)C(=O)c2ccc3ncsc3c2)no1`, the cytotoxicity at 10 µM stood at 9.65%.
As for `COc1ccc(C(C)n2ccnc2-c2cc3n(n2)CCCNC3)cc1F` (stereo not drawn), the cytotoxicity at 10 µM was -3.06%.
Take `CN(C)c1nc2c(c(N3CCc4c(c(CO)nn4C)C3)n1)CCNC2`: the cytotoxicity at 10 µM was -5.72%.
Under `COc1cc(NCc2ccccc2-n2cncn2)nc(N)n1` stands -11%; under `Cc1nc(C)n(CCCn2ccnc2-c2cc3n(n2)CCCNC3)n1`, 3.71%.
On to `O=C(CCc1cn[nH]c1)N1C[C@H](CO)C[C@H](CN2CCOCC2)C1`, for which the cytotoxicity at 10 µM is 2.72%.
Take `COCCC1(CO)CCCN(C(=O)c2cc(Cl)ccc2F)C1` (stereo not drawn): the cytotoxicity at 10 µM was determined as 4.36%.
With `CCN1CCC(CC(=O)N[C@H](C(=O)O)c2cccc(F)c2F)CC1`, the cytotoxicity at 10 µM is -2.62%.
For the compound `Cc1cnccc1CN(C)C(=O)c1cccc(CCC(C)(C)O)c1`, the cytotoxicity at 10 µM was -3.55%.
On to `Cc1nc(NCCSc2nnc(C)s2)c2cccnc2n1`, for which the cytotoxicity at 10 µM was -0.125%.
With `Cc1ccc(F)cc1CC(=O)N(CCN1CCOCC1)Cc1ccco1`, the cytotoxicity at 10 µM was -3.91%.
For `C[C@@H]1CN(C2CCN(c3ccccc3)CC2)CC[C@@]1(O)C1CCOCC1`, the cytotoxicity at 10 µM was -10.6%.
`COCCCC1(CO)CCCN(CCS(C)(=O)=O)C1` (stereo not drawn): the cytotoxicity at 10 µM is -16%.
For the compound `COCCc1noc(CN2CCCCC2Cn2cccn2)n1` (stereo not drawn), the cytotoxicity at 10 µM is -1.3%.
Take `CN(C)C(=O)c1cccc(CN2CCOC(Cn3cccn3)C2)c1` (stereo not drawn): the cytotoxicity at 10 µM was -0.29%.
Turning to `CCc1ccc(C(=O)N2CCCCC2Cn2cccn2)o1` (stereo not drawn), the cytotoxicity at 10 µM is -6.8%.
Turning to `CN1CCOC(CN(C(=O)COc2ccccc2)c2nccs2)C1` (stereo not drawn), the cytotoxicity at 10 µM was -8.18%.
In the case of `Cc1nn(C)c(C)c1C1CCCN1Cc1nc(-c2cccs2)no1` (stereo not drawn), the cytotoxicity at 10 µM is -9.43%.
The value for `Cc1nc(C)n(CC2CCCN(Cc3cc(C#N)ccc3F)C2)n1` (stereo not drawn) was -18.3%; that for `CNc1cc(N2CCCC2CNCc2cscn2)ncn1` (stereo not drawn) was -0.426%; that for `N#Cc1ccccc1N1CCCN(C(=O)CCc2ccco2)CC1` was -8.48%.
Under `CN(C)c1cc(CNC(=O)c2cc(F)ccc2F)ccn1` stands -8.35%; under `c1ccc(Cc2noc(CN3CCCC(Cn4cncn4)C3)n2)cc1` (stereo not drawn), -2.38%.
In the case of `Cc1ncc(C(=O)N2CCCC(n3cccn3)C2)s1` (stereo not drawn), the cytotoxicity at 10 µM was -5.8%.
Regarding `CN(Cc1nnc2n1CCC2)C(=O)c1ccc2c(c1)OCCO2`, the cytotoxicity at 10 µM is -17.8%.
With `Cc1ccc(-c2ncc(C(=O)NS(C)(=O)=O)s2)c(C)c1`, the cytotoxicity at 10 µM was -8.91%.
For `COC(=O)c1cc(C(=O)N2CCOCC2(C)C)n(-c2ccccc2)n1`, the cytotoxicity at 10 µM is -10.2%.
In the case of `O=C(Cn1cnnn1)N1CCCCC1Cn1cccn1` (stereo not drawn), the cytotoxicity at 10 µM is -9.24%.
Turning to `CCCc1noc(CCC(=O)N2CCCC2c2ccsc2)n1` (stereo not drawn), the cytotoxicity at 10 µM was -11%.
With `CC(NC(=O)N1CCN(c2ccccc2)CC1)c1nncn1C` (stereo not drawn), the cytotoxicity at 10 µM is 2.36%.
Under `Cc1nn(C)c(Cl)c1C1CCCN1C(=O)c1nccnc1N` (stereo not drawn) stands -6.9%; under `O=C(NCc1ccc(-n2cncn2)nc1)c1ccc2c(c1)CCO2`, -10.2%; under `O=C(Nc1cccc(F)c1)C1=NOC2(CCNCC2)C1`, 5.19%.
Regarding `O=C(Nc1cccnc1)[C@@H]1C[C@H]2OCC[C@H]2N(Cc2ccsc2)C1`, the cytotoxicity at 10 µM came out at 2.88%.
For `O=C(Cc1cccs1)N1CCn2cc(Cn3cccn3)nc2C1`, the cytotoxicity at 10 µM is -77.9%.
As for `COCC(=O)NC1CC2(CCN(CC3CC3)CC2)Oc2ccccc21` (stereo not drawn), the cytotoxicity at 10 µM was -2.6%.
On to `O=C(C1CCCCC1)N1CCCC2(CCN(c3cnccn3)CC2)C1`, for which the cytotoxicity at 10 µM came to 6.59%.
Consider `CC(C)c1nc(-c2cc(C(=O)NCCN(C)C)c3ccccn23)cs1`, for which the cytotoxicity at 10 µM amounted to 4.77%.
Under `Cc1nc(CN2CCC3(CCCN(C(=O)c4cnccn4)C3)C2)cs1` (stereo not drawn) stands -147%.
As for `Cc1noc([C@@H]2CC[C@@H]3[C@@H](CCN3S(=O)(=O)c3cccnc3)O2)n1`, the cytotoxicity at 10 µM was -13.1%.
Turning to `CCOC1COC2(CCN(Cc3ccco3)CC2)C1` (stereo not drawn), the cytotoxicity at 10 µM is -2.98%.
For the compound `CCN1CC2(CC1=O)CN(Cc1cnn(C)c1)CCN(C(C)=O)C2` (stereo not drawn), the cytotoxicity at 10 µM is -12.5%.
With `CC(C)C1COC2(CCN(Cc3ccco3)CC2)C1` (stereo not drawn), the cytotoxicity at 10 µM was -3.57%.
For the compound `COCC(=O)N1CCCn2c(CN3CCOCC3)nnc2C1`, the cytotoxicity at 10 µM was -131%.
Under `Cc1ccccc1C(=O)N1C[C@@H]2OCCN(c3ncccn3)[C@@H]2C1` stands 29.5%.
On to `c1csc(CN2C[C@@H](n3cccn3)[C@H]3OCCC[C@H]32)c1`, for which the cytotoxicity at 10 µM worked out at 1.63%.
As for `CN1CC[C@]2(CN(Cc3nccs3)C[C@H]2c2ccccc2)C1=O`, the cytotoxicity at 10 µM is 10.8%.
